# According to ChEMBL document CHEMBL1132560, “N-Substituted 2-(2,6-dinitrophenylamino)propanamides: novel prodrugs that release a primary amine via nitroreduction and intramolecular cyclization” (J Med Chem, 1999):
# Tests used:
# [1] = 4-methoxyaniline yield was measured from 8 fold reduced forms of compound at pH 4
# Outline: (§1)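 Anaerobic aqueous solutions with 0.5 M 2-propanol were γ-irradiated to deliver a set number of molar equiv of reducing species (e⁻aq, (CH₃)₂C•OH), at room temperature. pH 7.4 runs used 0.01 M phosphate, pH 4.0 runs 0.01 M formate. […] Released 4-methoxyaniline was quantified by C-18 HPLC with diode-array detection.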
# [2] = 4-methoxyaniline yield was measured from 4 fold reduced forms of compound at pH 4; outline: as §1
# [3] = 4-methoxyaniline yield was measured from 8 fold reduced forms of compound at pH 7.4; outline: as §1
# [4] = 4-methoxyaniline yield was measured from 4 fold reduced forms of compound at pH 7.4; outline: as §1
# [5] = tested on: CHO-AA8; assay: Cytotoxicity on AA8 cell growth (reduce cell number by 50%).; type: functional, cell-based; conditions: Cricetulus griseus
# Outline: (§2)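 Cells in αMEM with 5% FBS plus penicillin/streptomycin were seeded per well at 200 (AA8), 300 (UV4), 75 (EMT6) or 600 (SKOV3) cells and grown 24 h. Drugs came from DMSO stocks (final DMSO <1%), pH 7.4. Exposure was aerobic for 4 h, followed by washing, 4–5 days further growth and methylene blue staining. IC₅₀ was set as 50% growth inhibition relative to same-plate controls. Mean ± SEM of 3–5 experiments.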
# [6] = tested on: EMT6; assay: Cytotoxicity on EMT6 cell growth (reduce cell number by 50%).; type: functional, cell-based; conditions: Mus musculus; outline: as §2
# [7] = tested on: SK-OV-3; assay: Cytotoxicity on SKOV3 cell growth (reduce cell number by 50%).; type: functional, cell-based; conditions: Homo sapiens; outline: as §2
# [8] = tested on: UV4; assay: Compound concentration to reduce plating efficiency of UV4 cells to 10% controls under aerobic conditions of 20% oxygen to that under […]; type: functional
# Outline: (§3)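 UV4 cells were grown to early plateau phase in spinner flasks and resuspended in fresh medium. Cells and drug in medium were pre-gassed for 1 h with 5% CO₂ in air (20% O₂) or in N₂. Cells at 10⁶/mL were then exposed for 1 h with continuous gassing and assayed clonogenically. C₁₀ is the concentration giving 10% surviving fraction; hypoxic selectivity is the ratio of aerobic to N₂ C₁₀. Mean ± SEM of 3 experiments.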
# [9] = tested on: UV4; assay: Compound's concentration to reduce plating efficiency of UV4 cells to 10% controls under aerobic conditions of 20% oxygen; type: functional; outline: as §3
# [10] = tested on: UV4; assay: Cytotoxicity on UV4 cell growth (reduce cell number by 50%).; type: functional, cell-based; conditions: Cricetulus griseus; outline: as §2
# [11] = 4-methoxyaniline yield was measured from 8 fold reduced forms of compound at 4; outline: as §1
# [12] = 4-methoxyaniline yield was measured from 4 fold reduced forms of compound at 4; outline: as §1
Structure (SMILES),Release [1],Release [2],Release [3],Release [4],IC50 [5],IC50 [6],IC50 [7],C10 [8],C10 [9],IC50 [10],further results
COc1ccc(NC(=O)CN(C)c2c([N+](=O)[O-])cc(C(=O)NCCO)cc2[N+](=O)[O-])cc1,100%,80%,–,–,–,–,–,–,–,–,–
COc1ccc(NC(=O)C(C)(C)Nc2c([N+](=O)[O-])cc(C(=O)NCCO)cc2[N+](=O)[O-])cc1,–,–,90%,90%,–,–,–,–,–,–,–
COc1ccc(NC(=O)C(C)Nc2c([N+](=O)[O-])cc(C(=O)NCC(O)CO)cc2[N+](=O)[O-])cc1 (stereo unspecified),–,–,92%,92%,–,–,–,–,–,–,–
COc1cc2cc(C(=O)N3CC(CCl)c4c3cc(N)c3ccccc43)[nH]c2c(OC)c1OC (stereo unspecified),–,–,–,–,0.46 nM,0.27 nM,1 nM,1.1 air/N2,3.4 nM,0.29 nM,–
COc1ccc(NC(=O)C(C)N(C)c2c([N+](=O)[O-])cc(C(=O)NCCO)cc2[N+](=O)[O-])cc1 (stereo unspecified),94%,80%,–,–,–,–,–,–,–,–,–
COc1ccc(NC(=O)C(C)Nc2c([N+](=O)[O-])cc(C(=O)NCCN(C)C)cc2[N+](=O)[O-])cc1 (stereo unspecified),–,–,89%,89%,–,–,–,–,–,–,–
COc1cc2cc(C(=O)N3CC(CCl)c4c3cc(NC(=O)C(C)Nc3c([N+](=O)[O-])cc(C(=O)NCCN(C)C)cc3[N+](=O)[O-])c3ccccc43)[nH]c2c(OC)c1OC (stereo unspecified),–,–,–,–,95 nM,41 nM,87 nM,1.8 air/N2,490 nM,53 nM,–
COc1ccc(NC(=O)C(C)Nc2c([N+](=O)[O-])cc(C(=O)NCCO)cc2[N+](=O)[O-])cc1 (stereo unspecified),–,–,77%,77%,–,–,–,–,–,–,Release [11]: 97%; Release [12]: 97%
COc1ccc(NC(=O)CNc2c([N+](=O)[O-])cc(C(=O)NCCO)cc2[N+](=O)[O-])cc1,83%,83%,69%,69%,–,–,–,–,–,–,–
CC(Nc1c([N+](=O)[O-])cc(C(=O)NCCN(C)C)cc1[N+](=O)[O-])C(=O)Nc1ccc(N(CCCl)CCCl)cc1 (stereo unspecified),–,–,–,–,10500 nM,1300 nM,1300 nM,1.3 air/N2,2100 nM,3000 nM,–
